Structures are written as SMILES. Several values for one entry are separate records, joined by “and”; a condition that tells them apart may be missing. Identical values can stand only once.

The target in assay [1] is T1, Hemoglobin HbA (Homo sapiens) (UniProt P69905+P68871). In words: Ratio of compound modified hemoglobin aggregation […]. In kind it is functional.
Assay [2] has as its target T1, Hemoglobin HbA (Homo sapiens). In words: Inhibition of sickle hemoglobin aggregation using standard saturation solubility (CSAT) assay. The assay is classed as functional. In outline:
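Saturation solubility (Csat) of deoxy HbS or inhibitor-modified HbS in 50 mM phosphate, pH 7.0. CO is removed by photodissociation under oxygen. HbSO2 at 35 g/dL is deoxygenated on ice with 0.9 M sodium dithionite solution, then centrifuged 1 h at 30 °C. Supernatant Hb is measured spectrophotometrically, and activity is expressed as the solubility increase over the unmodified HbS control.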

For assay [3] the target is unchanged. The assay can be described thus: Affinity towards oxygen by hemoglobin after modification by compound. In kind it is functional.
The target of assay [4] is Hemoglobin subunit beta (Homo sapiens) (UniProt P68871). In words: Percent modification of human Hemoglobin beta (100 uM) after 3h of incubation. In outline:
(§1)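 HbA·CO at 100 μM final (tetramer) reacted with isothiocyanate at a 2:1 compound:Hb molar ratio in 50 mM ammonium acetate, pH 7.3, with 2% DMSO or buffer alone, for 3 h at 37 °C. An aliquot was diluted in acetonitrile/water with 0.2% formic acid and analysed by electrospray MS to give percent modified α- and β-subunit. Some compounds were run in triplicate.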

The target of assay [5] is Hemoglobin subunit alpha (Homo sapiens) (UniProt P69905). In words: Percent modification of human hemoglobin alpha (100 uM) after 3h of incubation. Summed up:
as §1

Assay [6] has the same target. The assay can be described thus: Percent modification of human Hemoglobin alpha (100 uM) after 3h of incubation. Summed up:
as §1

The target is the same in assay [7]. The assay can be described thus: Percent modification of alpha-subunit of human hemoglobin (100 uM) after 3h of incubation. Summed up: as §1

Chain of Hemoglobin subunit alpha (Homo sapiens) (P69905 whole entry): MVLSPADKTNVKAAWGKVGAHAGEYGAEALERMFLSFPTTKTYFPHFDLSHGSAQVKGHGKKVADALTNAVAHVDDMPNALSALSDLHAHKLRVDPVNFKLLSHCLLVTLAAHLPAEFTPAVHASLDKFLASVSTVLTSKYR
Chain of Hemoglobin subunit beta (Homo sapiens) (P68871 2-147 limits assumed): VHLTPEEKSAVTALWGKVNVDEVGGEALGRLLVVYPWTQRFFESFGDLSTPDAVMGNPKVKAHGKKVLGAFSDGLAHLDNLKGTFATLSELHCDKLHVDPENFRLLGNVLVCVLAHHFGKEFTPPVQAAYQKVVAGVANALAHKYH
T1 sequence (P68871 2-147 partner limits assumed): as the sequence (P68871 2-147 limits assumed) above
T1 sequence (P69905 2-142 limits assumed): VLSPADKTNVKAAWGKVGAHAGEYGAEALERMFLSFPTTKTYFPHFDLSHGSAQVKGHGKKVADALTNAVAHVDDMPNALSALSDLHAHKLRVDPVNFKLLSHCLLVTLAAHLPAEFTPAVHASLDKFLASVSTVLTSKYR

In the case of `CN(C)CCCCCSC#N`, in assay [1], the Csat/Co was 1.34 and 1.35 and 1.37. Moreover, the Csat in assay [2] was 21.3 g/dL and 20.2 g/dL and 20.7 g/dL. Also, the Co in assay [3] is 15.9 g/dL and 15 g/dL and 15.1 g/dL.
Regarding `N#CSCc1ccncc1`, the Modification came to 58% in assay [4] and 6% in assay [5].
Take `CCN(CC)CCCCSC#N`: in assay [1], the Csat/Co is 1.3 (2×) and 1.27. In addition, the Csat in assay [2] was 20.7 g/dL and 19.1 g/dL and 19.7 g/dL. The Co in assay [3] is 15.9 g/dL and 15 g/dL and 15.1 g/dL.
As for `CN(C)c1ccc(SC#N)cc1`, the Csat/Co in assay [1] was 1.07. For the same compound, in assay [2], the Csat came to 18.2 g/dL. The values for the Modification in assay [4] and in assay [6] were 10% and 48%, respectively. This compound had a Co in assay [3] of 17 g/dL.
For the compound `N#CCCSC#N`, the Csat/Co in assay [1] was 1.08 and 1.1 and 1.09. Besides, the Csat in assay [2] was 17.4 g/dL and 17.8 g/dL and 17.7 g/dL. Moreover, the values for the Modification in assay [4] and in assay [5] were 21% and 10%, respectively. In addition, the Co in assay [3] was 16.1 g/dL and 16.3 g/dL and 16.2 g/dL.
In the case of `N#CSCCCCCO`, the Csat/Co in assay [1] came to 1.11. For the same compound, the Csat in assay [2] was 18.8 g/dL. Further, the Co in assay [3] turned out to be 17 g/dL.
`N#CSCCCN1CCCC1=O`: the Modification in assay [4] turned out to be 24%; in assay [5], 0%.
Turning to `N#CSc1ccc(CCO)cc1`, the Csat/Co in assay [1] was 1.1. Also, the Csat in assay [2] was determined as 18.7 g/dL. The Modification in assay [4] is 8% and 9% (2×); in assay [7], 72%; in assay [6], 66%; in assay [5], 72%. Moreover, in assay [3], the Co is 17 g/dL.
On to `N#CSc1ccc(C(=O)O)c(O)c1`, for which the Modification in assay [4] came to 3%; in assay [5] it was 35%.
Turning to `CCN(CC)CCNC(=O)c1ccc(SC#N)cc1`, the Modification in assay [4] is 17% and 16% and 15%; in assay [6], 40%; in assay [5] it was 36% and 42%.
On to `N#CSc1ccc(O)cc1`, for which the figures for the Modification in assay [4] and in assay [6] were 8% and 51%, respectively.
As for `COC(CSC#N)OC`, the Csat/Co in assay [1] is 1.07 (2×) and 1.04. In assay [2], the Csat was 18.2 g/dL and 17.4 g/dL and 17.3 g/dL. Also, the Modification in assay [4] worked out at 33%; in assay [5], 11%. For the same compound, the Co in assay [3] is 17 g/dL and 16.2 g/dL and 16.5 g/dL.
For the compound `N#CSCCN1CCCCC1`, the Csat/Co in assay [1] is 1.24 (2×) and 1.23. In assay [2], the Csat is 20.9 g/dL and 20.1 g/dL and 20.5 g/dL. Besides, the Co in assay [3] is 16.8 g/dL and 16.4 g/dL and 16.5 g/dL.
In the case of `CN(C)CCCCSC#N`, the Csat/Co in assay [1] was 1.23 and 1.22 and 1.27. Also, in assay [2], the Csat is 18.8 g dl-1 and 19.1 g dl-1 (2×). Also, the Co in assay [3] was 15.3 g/dL and 15.6 g/dL and 15.1 g/dL.
Take `CCN(CC)CCCSC#N`: the Csat/Co in assay [1] was 1.24 and 1.2 and 1.22. Further, the Csat in assay [2] is 19.9 g/dL and 19.6 g/dL and 19.7 g/dL. The Modification in assay [4] is 37%; in assay [5], 0%. Further, in assay [3], the Co was 16.1 g/dL and 16.3 g/dL and 16.2 g/dL.
For `N#CSC1CCC(O)CC1` (stereo not given), the Modification came out at 18% in assay [4] and 0% in assay [5].
On to `CCN(CC)CCSC#N`, for which the Csat/Co in assay [1] was 1.24 and 1.22 (2×). Moreover, in assay [2], the Csat was 21 g/dL and 19.8 g/dL and 20.1 g/dL. In addition, in assay [3], the Co is 17 g/dL and 16.2 g/dL and 16.5 g/dL.
Regarding `N#CSCCc1c[nH]c2ccccc12`, the Modification in assay [4] came out at 24%; in assay [5] it was 7%.
The like results for `N#CSc1ccc(CC(=O)O)cc1` were, in that order, 13% and 42%.
Take `CCN(CC)CCCCCSC#N`: in assay [1], the Csat/Co was 1.33 and 1.36 and 1.35. Moreover, the Csat in assay [2] was 21.1 g dl-1 and 20.4 g dl-1 (2×). For the same compound, the Co in assay [3] was 15.9 g/dL and 15 g/dL and 15.1 g/dL.
For the compound `N#CSCCCn1ccnc1`, in assay [1], the Csat/Co was 1.21 and 1.15 and 1.18. In addition, the Csat in assay [2] was 20.6 g/dL and 18.6 g/dL and 19.6 g/dL. In addition, the Modification was 13% in assay [4] and 7% in assay [5]. The Co in assay [3] is 17 g/dL and 16.2 g/dL and 16.5 g/dL.

The values above are taken from ChEMBL document CHEMBL1136727, “Regioselective covalent modification of hemoglobin in search of antisickling agents” (J Med Chem, 2003).
